Data as given in PubChem BioAssay AID652138 (The Scripps Research Institute Molecular Screening Center, 2013).
Active and inactive are the calls of the source.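 How the source made its calls: active means IC50 at or below 10 µM, the dose giving half-maximal inhibition of the luminescence signal; inactive means IC50 above 10 µM.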

What follows are compounds tested against Perilipin-5 (Homo sapiens) + 1-acylglycerol-3-phosphate O-acyltransferase ABHD5 (Homo sapiens) (UniProt Q00G26+Q8WTS1) (assay: ABHD5-PLIN5 binding inhibitors, late-stage follow-up, biochemical, luminescence, dose response, round 3 (AID 652138)). Conditions: split G. princeps luciferase complementation, 4 h.
Summary of the method: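 Material: Split Gaussia princeps luciferase complementation, LucC-tagged ABHD5 with LucN-tagged MLDP | Compound dosing: Triplicate 10-point threefold series, top nominal 40 µM | Incubation: 4 h at 25 °C plus 30 min readout step | Technique: Coelenterazine luminescence | Control set: DMSO as low control, 25 µM trans-chalcone as high control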

Chain of Perilipin-5 (Homo sapiens) + 1-acylglycerol-3-phosphate O-acyltransferase ABHD5 (Homo sapiens) (Q00G26 whole entry, looked up): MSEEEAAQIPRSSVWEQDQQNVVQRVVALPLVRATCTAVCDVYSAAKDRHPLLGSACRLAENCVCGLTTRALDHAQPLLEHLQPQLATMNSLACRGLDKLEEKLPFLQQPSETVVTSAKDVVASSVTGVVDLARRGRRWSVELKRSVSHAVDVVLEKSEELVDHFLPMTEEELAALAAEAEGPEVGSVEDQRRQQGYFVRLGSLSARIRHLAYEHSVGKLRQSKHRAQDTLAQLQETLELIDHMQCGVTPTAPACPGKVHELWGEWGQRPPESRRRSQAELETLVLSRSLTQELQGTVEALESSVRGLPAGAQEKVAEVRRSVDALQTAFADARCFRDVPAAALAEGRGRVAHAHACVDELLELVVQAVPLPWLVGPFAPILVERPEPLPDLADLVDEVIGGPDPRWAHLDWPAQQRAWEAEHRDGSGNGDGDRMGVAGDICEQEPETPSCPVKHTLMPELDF
Chain of Perilipin-5 (Homo sapiens) + 1-acylglycerol-3-phosphate O-acyltransferase ABHD5 (Homo sapiens) (Q8WTS1 whole entry, looked up): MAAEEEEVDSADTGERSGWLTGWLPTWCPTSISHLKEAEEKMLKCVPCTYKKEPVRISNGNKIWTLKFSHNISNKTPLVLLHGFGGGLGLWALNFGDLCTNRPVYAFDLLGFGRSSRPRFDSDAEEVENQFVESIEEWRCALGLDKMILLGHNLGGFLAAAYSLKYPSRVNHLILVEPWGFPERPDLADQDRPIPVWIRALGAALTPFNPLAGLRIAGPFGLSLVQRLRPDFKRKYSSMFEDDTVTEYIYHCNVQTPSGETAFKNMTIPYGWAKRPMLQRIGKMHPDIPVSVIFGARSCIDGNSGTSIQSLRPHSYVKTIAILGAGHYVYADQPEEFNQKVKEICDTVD

IC50	Structure (SMILES)
inactive	CCCCNC(=O)Nc1ccc2c(c1)N(C)C(=O)c1ccccc1S2
4.04 µM	CN1C(=O)c2ccccc2Sc2ccc(NC(=O)NCCCc3ccccc3)cc21

The remaining lines, values behind:

Structure (SMILES)	IC50
Cc1ccc2c(CC(=O)N3CCN(S(=O)(=O)c4ccc5c(c4)OCCO5)CC3)coc2c1	inactive
CCCCCCNC(=O)Nc1ccc2c(c1)N(C)C(=O)c1ccccc1S2	4.71 µM
CCCCCCCNC(=O)Nc1ccc2c(c1)N(C)C(=O)c1ccccc1S2	7.78 µM
CCCCCNC(=O)Nc1ccc2c(c1)N(C)C(=O)c1ccccc1S2	3.32 µM
